Source: publication PMC12638245 (Nature Metabolism, 2025)

Key:
[1] = system: ChREBP; conditions: G3P added to HEK293T cells expressing ChREBP and MLX; cited from earlier work
[2] = system: hepatic ChREBP transcription programme; type: in vivo, mouse; conditions: liver
Procedure, shortened: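 Mice aged 8–16 weeks, single-housed on chow with water or 5% (w/v) glycerol as the only drink for 2 days. Livers freeze-clamped in liquid nitrogen. RNA from 20 mg liver, DNase-treated, RIN >5.0; libraries from 150 ng RNA. Paired-end 150 bp sequencing, >20 million read pairs per sample. HTSeq counts, TMM normalisation in edgeR, GLMs with sequencing batch as covariate.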

[3] = system: hepatic G3P, hexose phosphates, pentose phosphates; test: Targeted LC-MS metabolomics of mouse liver; type: in vivo
Procedure, shortened: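 Freeze-clamped liver powder (2.0 mg) spiked with 13C3-G3P (2.28 µM final) or a 13C yeast extract internal standard (hexose/pentose phosphates). Boiling 25% 10 mM HEPES/75% ethanol extraction, 55 °C 5 min, sonication, spin at 16,100g, dried, diluted 20-fold. Ion-pair reversed-phase UHPLC (tributylamine/acetic acid, methanol gradient), negative-mode targeted MS2. G3P and hexose phosphates quantified; pentose phosphates relative only.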

[4] = system: circulating FGF21; test: Serum FGF21 ELISA in mice given 5%; type: in vivo, mouse; conditions: mice of each genotype, 5% (w/v) glycerol in drinking water for 2 days, vs water
Procedure, shortened: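 Mice aged 8–16 weeks, single-housed for 2 days on chow with water or 5% (w/v) glycerol. Blood taken at decapitation; serum spun 8,000g, 10 min, 4 °C. Sandwich ELISA: samples 2 h at room temperature, HRP-conjugated anti-FGF21 2 h, substrate 30 min, read at 450 nm with 570 nm correction. Haemolysed samples excluded; genotype-blinded analysis; two-way ANOVA with Tukey.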

[5] = genotype and/or addition of glycerol

Row | SMILES | protection of ChREBP from thermal precipitation [1] | induction of ChREBP transcripts by glycerol ([2]; Slc25a13-/- Gpd2-/- double mutant) | Srebf1 expression ([2]; addition of glycerol) | induction of ChREBPα transcript by glycerol ([2]; wild-type and single mutant strains) | hepatic concentrations of hexose phosphates [3, 5] | relative levels of pentose phosphates in liver [3, 5] | hepatic G3P level ([3]; glycerol-exposed male mice, each of the four genotypes, vs water) | circulating FGF21 [4]
1 | O=P(O)(O)OCC(O)CO (centres unmarked) [G3P, glycerol-3-phosphate] | protected ChREBP from thermal precipitation |  |  |  |  |  |  | 
2 | OCC(O)CO [glycerol] |  | no further induction | unaffected | two- to threefold | not altered | unaffected | tended to be higher | significantly elevated circulating FGF21
